The text below walks through data of publication PMC9150435 (Nature, 2021).

Assay [1] has as its target MRGPRX4 (Homo sapiens, UniProt Q96LA9). In words: FLIPR Ca2+ assay, agonist mode, MRGPRX4 stable cells. The format is cell-based. The settings on record: read-out: EC50, MRGPRX4 agonist.
Assay [2] relates to Kir6.2/SUR1 potassium channel. In words: Whole-cell electrophysiology, Kir6.2/SUR1 current inhibition in HEK293 cells. The format is cell-based, human.
Another assay relates to 320 GPCRs. In words: PRESTO-Tango GPCRome screening. Particulars: 3 μM. The format is cell-based. In short, it runs like this:
(§1)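 HTLA cells in DMEM + 1% dialyzed FBS were PEI-transfected in-plate with PRESTO-Tango receptor DNA (17 ng/well). After overnight culture, test compound at 3 μM final was added for 18–20 h without medium change. Luminescence read 20 min after Bright-Glo. Assay control: D2 receptor with 0.1 mM quinpirole. Output is fold over basal RLU (n=4 technical replicates); receptors exceeding 3-fold basal were repeated as full dose–response.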

In the next assay the target is MRGPRX1 (Homo sapiens, UniProt Q96LB2). In words: PRESTO-Tango single-point and concentration-response assay at MRGPRX1. Format: cell-based. In short, it runs like this:
as §1

In assay [3] the target is MRGPRX4 mutants (Homo sapiens, UniProt Q96LA9, Y130A). In words: BRET2 Gq activation, MRGPRX4 mutants. The format is cell-based. The settings on record: MRGPRX4 Y130(ICL2)A.
MRGPRX4 mutants (Homo sapiens, UniProt Q96LA9, Y130A), sequence (Q96LA9 whole entry Y130A): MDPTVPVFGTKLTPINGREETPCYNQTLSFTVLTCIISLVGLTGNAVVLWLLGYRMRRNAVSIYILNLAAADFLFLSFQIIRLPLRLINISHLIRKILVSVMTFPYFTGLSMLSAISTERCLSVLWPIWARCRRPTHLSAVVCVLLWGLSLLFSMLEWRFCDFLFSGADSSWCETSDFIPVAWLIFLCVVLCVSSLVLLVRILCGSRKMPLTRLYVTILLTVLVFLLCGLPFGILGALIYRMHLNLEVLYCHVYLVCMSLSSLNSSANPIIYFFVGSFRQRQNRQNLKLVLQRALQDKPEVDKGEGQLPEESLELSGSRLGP
Assay [4] relates to MRGPRX4 mutants. In words: BRET2 Gq activation, MRGPRX4 mutants. The format is cell-based, human. Particulars: MRGPRX4 pocket mutants. A general note: Bioluminescence resonance energy transfer reports proximity on the nanometre scale.
A further assay has as its target MRGPRX4 Leu83Ser (Homo sapiens, UniProt Q96LA9, L83S). Briefly: Agonist potency at MRGPRX4 Leu83Ser variant. Format: cell-based.
Assay [5] deals with MRGPRX4. The settings on record: previously identified; cited from earlier work.
Assay [6] has as its target T1, MRGPRX2 mutants (Homo sapiens, UniProt Q96LB1, F170A).
T1 sequence (Q96LB1 1-330 F170A): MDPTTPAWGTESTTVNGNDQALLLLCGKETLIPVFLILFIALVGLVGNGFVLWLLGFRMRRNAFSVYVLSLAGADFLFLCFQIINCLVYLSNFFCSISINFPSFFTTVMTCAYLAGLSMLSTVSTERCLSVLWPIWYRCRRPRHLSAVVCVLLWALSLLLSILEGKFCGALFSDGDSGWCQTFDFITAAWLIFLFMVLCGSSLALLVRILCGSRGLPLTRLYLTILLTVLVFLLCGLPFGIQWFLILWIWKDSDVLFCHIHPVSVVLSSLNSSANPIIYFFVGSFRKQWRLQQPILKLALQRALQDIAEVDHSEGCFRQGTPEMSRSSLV
Briefly: BRET2 Gq activation, MRGPRX2 mutants. The settings on record: MRGPRX2 F170(ECL2)A. Format: cell-based.

For assay [7], the target named is T2, MRGPRX2 mutants (Homo sapiens, UniProt Q96LB1, I135A).
T2 sequence (Q96LB1 1-330 I135A): T1 sequence (Q96LB1 1-330 F170A) with I135A, A170F
In words: BRET2 Gq activation, MRGPRX2 mutants. The format is cell-based. The settings on record: MRGPRX2 I135(ICL2)A.

In assay [8] the target is T3, MRGPRX2 mutants (Homo sapiens, UniProt Q96LB1, W243A).
T3 sequence (Q96LB1 1-330 W243A): T1 sequence (Q96LB1 1-330 F170A) with A170F, W243A
In words: BRET2 Gq activation, MRGPRX2 mutants. Particulars: MRGPRX2 W243A. The format is cell-based.

In assay [9] the target is T2, MRGPRX2 mutants. Briefly: BRET2 Gi1 activation, MRGPRX2 mutants. Format: cell-based. Particulars: MRGPRX2 I135(ICL2)A.
The subject of assay [10] is MRGPRX2 mutants. Briefly: BRET2 Gi1 activation, MRGPRX2 mutants. The format is cell-based, human. The settings on record: MRGPRX2 R214A, L216A.
Assay [11] deals with MRGPRX2 mutants. In words: BRET2 Gq activation, MRGPRX2 mutants. The format is cell-based, human.

Numbering of substitutions follows the chain as printed.

MRGPRX4 Leu83Ser, sequence (Q96LA9 whole entry L83S): as the sequence (Q96LA9 whole entry Y130A) above, with L83S, A130Y counted along it
MRGPRX1, sequence (Q96LB2 whole entry): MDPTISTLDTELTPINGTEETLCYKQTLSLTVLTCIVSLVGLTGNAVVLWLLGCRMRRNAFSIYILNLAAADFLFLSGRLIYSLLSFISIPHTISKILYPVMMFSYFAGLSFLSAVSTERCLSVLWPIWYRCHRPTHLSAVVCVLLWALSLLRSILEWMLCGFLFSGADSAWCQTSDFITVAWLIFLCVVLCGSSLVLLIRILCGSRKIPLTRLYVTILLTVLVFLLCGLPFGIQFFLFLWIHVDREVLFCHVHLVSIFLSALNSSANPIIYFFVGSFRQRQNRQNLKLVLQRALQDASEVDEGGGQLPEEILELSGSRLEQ
MRGPRX4 (Homo sapiens, UniProt Q96LA9), sequence (Q96LA9 whole entry): as the sequence (Q96LA9 whole entry Y130A) above, with A130Y counted along it

What is called EC50 is the concentration needed to bring the measured effect to its halfway point. Turning to `C[C@]12CC3CC(C(=O)N[C@H](Cc4ccccc4)C(=O)O)(C1)C[C@@](C)(C3)C2` [MS47134], the EC50 at MRGPRX4 [1] stood at 150 nM. For the same molecule, the “selectivity over Kir6.2/SUR1 channel compared to nateglinide” value in [2] is “higher selectivity”. Moreover, the “improved selectivity for MRGPRX4 over the Kir6.2/SUR1 potassium channel” value in [2] (MRGPRX4 FLIPR vs Kir6.2/SUR1 current inhibition) is 47 fold. Moreover, the “off-target agonist or antagonist activity across GPCRome” value with 320 GPCRs was “activity only at MRGPRX4 and MRGPRX1”. Further, the “activity against MRGPRX1 in concentration-response assay” value at MRGPRX1 (full dose-response repeat) is given as “not replicated”. Besides, the “activity at MRGPRX1, fold of basal levels of relative luminescence units” value at MRGPRX1 (single-point assay, 3 μM) is reported as “more than 3 fold”. Besides, the “effect of Y130A mutation on agonist potency” value on MRGPRX4 mutants [3] was “reduced the agonist potency”. The “effect of most mutations surrounding MS47134 on potency” value in the assay with MRGPRX4 mutants [4] was “greatly affected its potency”. Also, at MRGPRX4 Leu83Ser, the “effect of Leu83Ser mutation on agonist potency” value is reported as “greatly attenuated the potency”.
In the case of `CC(C)[C@H]1CC[C@H](C(=O)N[C@H](Cc2ccccc2)C(=O)O)CC1` [nateglinide], at MRGPRX4 Leu83Ser, the “effect of Leu83Ser mutation on agonist potency” value is listed as “greatly attenuated the potency”. In addition, in the assay with MRGPRX4 [5], the MRGPRX4 agonist potency entry was “low micromolar agonist”.
cortistatin-14 (PCKNFFWKTFSSCK): the “effect of F170A mutation on agonist stimulated Gq activation” value in the assay with MRGPRX2 mutants [6] was “reduced the potency”. The “effect of I135A mutation on stimulated Gq activation” value with MRGPRX2 mutants [7] is “greatly reduced”. For the same molecule, the “effect of W243A mutation on agonist stimulated Gq activation” value with MRGPRX2 mutants [8] is listed as “abolished the activity”. In addition, the “effect of I135A mutation on stimulated Gi1 activation” value in the assay with MRGPRX2 mutants [9] is “attenuate”. Also, the “effect of ICL3 mutations R214A and L216A on stimulated Gi1 activation” value in the assay on MRGPRX2 mutants [10] is reported as “impairs”.
Turning to `CN(C)[C@@H]1CCN(c2cc(-c3ccccc3)nc3ccnn23)C1` [(R)-ZINC-3573], the “effect of I135A mutation on stimulated Gq activation” value at MRGPRX2 mutants [7] is listed as “greatly reduced”. Besides, the “effect of D184A and E164A substitutions on agonist stimulated Gq activation” value with MRGPRX2 mutants [11] (MRGPRX2 D184A, E164A) was “impaired the efficacy”. Besides, in the assay on MRGPRX2 mutants [11] (MRGPRX2 pocket alanine mutants), the “effect of most alanine mutations in the (R)-ZINC-3573 pocket” value is reported as “greatly reduced the efficacy”. Besides, the “effect of I135A mutation on stimulated Gi1 activation” value at MRGPRX2 mutants [9] was “attenuate”. Moreover, in the assay on MRGPRX2 mutants [10], the “effect of ICL3 mutations R214A and L216A on stimulated Gi1 activation” value is reported as “impairs”.
